pIC50: −log10 of the molar value. Calls of active or inactive are those of the source. The rule behind the calls is not given here.
Legend:
[1] = biological target: Eukaryotic translation initiation factor 2-alpha kinase 1 (Homo sapiens) (UniProt Q9BQI3); test: Activation of HRI in human CRL-2813-pBISA-DL(ATF-4) reporter cells assessed as concentration required to obtain F-luciferase expression/R-luciferase expression ratio 3
Outline: (§1)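 Stably transfected CRL-2813-pBISA-DL(ATF-4) reporter cells treated with compounds in dose-response; firefly and renilla luciferases read by dual glow luciferase kit. Activity = firefly/renilla (F/R) ratio normalized to DMSO-treated wells (set at 1). Triplicate points fitted to logistic sigmoidal model by nonlinear least squares; C3X = concentration giving F/R = 3, Emax = maximal F/R.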

[2] = Cytotoxicity against human CRL2813 cells after 5 days by SRB assay; format: functional, cell-based; details: CRL2813, 120 h
Outline: (§2)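 CRL-2813 melanoma or NIH/3T3 fibroblasts seeded in 96-well plates, exposed 5 days to 0.5–20 μM compound; fixed in cold 10% TCA, bound sulforhodamine B measured. % growth = 100×(T−T0)/(C−T0). IC50 derived; triplicate, three independent experiments.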

[3] = biological target: Eukaryotic translation initiation factor 2-alpha kinase 1 (Homo sapiens) (UniProt Q9BQI3); test: Activation of HRI in human CRL-2813-pBISA-DL(ATF-4) reporter cells assessed as reduction of ternary complex at 30 uM by dual-luciferase reporter gene assay relative to control; outline: as §1
[4] = Antiproliferative activity against human CRL2813 cells after 3 days by SRB assay in presence of HRI-targeting siRNA; format: functional, cell-based; details: CRL2813, 72 h
Outline: (§3)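 CRL-2813 cells transiently transfected (Lipofectamine 2000) with HRI-targeting or non-targeting siRNA, then treated with compound dose range; proliferation by SRB after 3 days. IC50 calculated per siRNA condition; ratio is HRI-siRNA over non-targeting IC50. Triplicate, three independent experiments; mean±S.E.M.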

[5] = Antiproliferative activity against human CRL2813 cells after 3 days by SRB assay in presence of non-targeting siRNA; format: functional, cell-based; details: CRL2813, 72 h; outline: as §3
[6] = Selectivity ratio of IC50 for mouse NIH/3T3 cells to IC50 for human CRL2813 cells; format: ADME, cell-based; details: NIH/3T3 cells and CRL2813 cells, read-out: Ratio IC50
NIH3T3 = test: Cytotoxicity against mouse NIH/3T3 cells after 5 days by SRB assay; format: cell-based; details: NIH3T3, 120 h; outline: as §2
[7] = biological target: Eukaryotic translation initiation factor 2-alpha kinase 1 (Homo sapiens) (UniProt Q9BQI3); test: Activation of HRI in human CRL2813 cells assessed as reduction in cyclin D1 mRNA expression at 7.5 to 15 uM after 6 hrs by RT-PCR analysis; format: cell-based
Outline: (§4)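 CRL-2813 cells incubated with 7.5 or 15 μM compound for 6 h; CHOP and cyclin D1 mRNA measured by real-time PCR. Each run in triplicate, mean of three independent experiments ±S.E.M.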

[8] = biological target: Eukaryotic translation initiation factor 2-alpha kinase 1 (Homo sapiens) (UniProt Q9BQI3); test: Activation of HRI in human CRL2813 cells assessed as increase in CHOP mRNA expression at 7.5 to 15 uM after 6 hrs by RT-PCR analysis; format: cell-based; outline: as §4
[9] = biological target: Eukaryotic translation initiation factor 2-alpha kinase 1 (Homo sapiens) (UniProt Q9BQI3); test: Activation of HRI in human CRL2813 cells assessed as reduction in cyclin D1 protein expression at 10 uM after 6 hrs by Western blotting analysis; format: cell-based
Outline: (§5)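 CRL-2813 melanoma cells grown in serum-containing medium without antibiotics to 70% confluence, treated 6 h (10 μM for CHOP/cyclin D1), lysed in M-PER on ice 30 min, protein by BCA. Equal protein on SDS-PAGE, probed with anti-pS51-eIF2α rabbit mAb, anti-total eIF2α mouse mAb, anti-CHOP, anti-cyclin D1, anti-actin. Three independent experiments.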

[10] = biological target: Eukaryotic translation initiation factor 2-alpha kinase 1 (Homo sapiens) (UniProt Q9BQI3); test: Activation of HRI in human CRL2813 cells assessed as increase in CHOP protein expression at 10 uM after 6 hrs by Western blotting analysis; format: cell-based; outline: as §5
[11] = biological target: Eukaryotic translation initiation factor 2-alpha kinase 1 (Homo sapiens) (UniProt Q9BQI3); test: Activation of HRI in human CRL2813 cells assessed as eIF2alpha phosphorylation after 6 hrs by Western blotting analysis; format: cell-based; outline: as §5
[12] = biological target: Eukaryotic translation initiation factor 2-alpha kinase 1 (Homo sapiens) (UniProt Q9BQI3); test: Activation of HRI in human CRL-2813-pBISA-DL(ATF-4) reporter cells assessed as eIF2alpha phosphorylation after 8 to 32 hrs by dual-luciferase reporter gene assay
Outline: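 Reporter CRL-2813-pBISA-DL(ATF-4) cells incubated with compounds for 8, 16 or 32 h. Firefly/renilla luciferase ratio measured by dual luciferase assay and normalized to vehicle-treated cells.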

Sequence of Eukaryotic translation initiation factor 2-alpha kinase 1 (Homo sapiens) (Q9BQI3 whole entry): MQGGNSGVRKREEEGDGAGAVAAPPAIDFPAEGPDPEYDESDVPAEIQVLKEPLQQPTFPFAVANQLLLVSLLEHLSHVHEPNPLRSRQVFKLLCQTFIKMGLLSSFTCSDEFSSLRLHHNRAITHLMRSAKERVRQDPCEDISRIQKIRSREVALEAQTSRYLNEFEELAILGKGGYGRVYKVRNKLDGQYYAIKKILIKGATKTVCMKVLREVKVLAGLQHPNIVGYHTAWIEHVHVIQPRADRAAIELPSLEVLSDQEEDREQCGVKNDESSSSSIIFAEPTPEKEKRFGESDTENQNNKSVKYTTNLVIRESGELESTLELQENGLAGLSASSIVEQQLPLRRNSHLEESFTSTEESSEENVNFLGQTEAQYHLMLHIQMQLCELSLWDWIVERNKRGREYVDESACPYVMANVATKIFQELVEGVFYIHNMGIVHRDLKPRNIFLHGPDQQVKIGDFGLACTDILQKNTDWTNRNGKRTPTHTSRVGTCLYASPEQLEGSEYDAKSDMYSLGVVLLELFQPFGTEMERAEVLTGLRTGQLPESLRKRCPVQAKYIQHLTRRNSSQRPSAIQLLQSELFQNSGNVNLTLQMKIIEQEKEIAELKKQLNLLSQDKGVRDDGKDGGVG

Row | SMILES | Activity [1] [µM] | pIC50 [2] | Ratio [3] | also measured
1 | O=C(Nc1ccc(C(=O)O)cc1)N[C@H]1CC[C@H](Oc2ccc(F)cc2)CC1 | 21.2 | 4.94 | 3.49 | –
2 | CSc1ccccc1NC(=O)N[C@H]1CC[C@H](Oc2ccc(F)cc2)CC1 | – | < 4.70 | 0.92 | –
3 | O=C(Nc1cccc(Br)c1)N[C@H]1CC[C@H](Oc2ccc(F)cc2)CC1 | 5.7 | 5.21 | 9.52 | –
4 | O=C(Nc1ccc(Br)cc1)N[C@H]1CC[C@H](Oc2ccc(F)cc2)CC1 | – | < 4.70 | 1.29 | –
5 | O=C(Nc1cccc(I)c1)N[C@H]1CC[C@H](Oc2ccc(F)cc2)CC1 | 5.6 | 5.28 | 7.63 | –
6 | O=C(Nc1cccc(C(F)(F)F)c1)N[C@H]1CCC[C@H](Oc2ccc(C(F)(F)F)cc2)C1 (relative stereo) | 2.7 | 5.42 | 4.52 | –
7 | O=C(Nc1cccc(C(F)(F)F)c1)N[C@H]1CC[C@H](Oc2ccc(OC(F)(F)F)cc2)CC1 | 1.5 | 6.16 | 14.4 | pIC50 [4]: 5.31; pIC50 [5]: 6.07; selectivity ratio [6]: 4.9; pIC50 (NIH3T3): 5.47
8 | O=C(Nc1cccc(C(=O)O)c1)N[C@H]1CC[C@H](Oc2ccc(F)cc2)CC1 | – | < 4.70 | 0.88 | –
9 | O=C(Nc1ccccc1I)N[C@H]1CC[C@H](Oc2ccc(F)cc2)CC1 | 18.5 | < 4.70 | 3.25 | –
10 | O=C(Nc1ccccc1C(F)(F)F)N[C@H]1CC[C@H](Oc2ccc(F)cc2)CC1 | – | < 4.70 | 1.56 | Activity [7]: Active; Activity [8]: Active; Activity [9]: Active; Activity [10]: Active; Activity [11]: Active
11 | Cc1ccccc1NC(=O)N[C@H]1CC[C@H](Oc2ccc(F)cc2)CC1 | – | < 4.70 | 0.98 | –
12 | O=C(Nc1ccc(F)cc1)N[C@H]1CC[C@H](Oc2ccc(F)cc2)CC1 | – | 4.70 | 0.98 | –
13 | O=C(Nc1cccc(C(F)(F)F)c1)N[C@H]1CCCC[C@@H]1Oc1ccc(C(F)(F)F)cc1 (relative stereo) | 1.7 | 5.51 | 5.89 | Activity [12]: Active
14 | O=C(Nc1ccccc1OC(F)(F)F)N[C@H]1CC[C@H](Oc2ccc(F)cc2)CC1 | – | < 4.70 | 1.41 | –
15 | O=C(Nc1cccc(C(F)(F)F)c1)N[C@H]1CC[C@H](Oc2ccc(Cl)cc2)CC1 | 1.6 | 5.70 | 6.73 | –
16 | O=C(Nc1ccccc1[N+](=O)[O-])N[C@H]1CC[C@H](Oc2ccc(F)cc2)CC1 | – | 5.46 | 2.23 | –
17 | O=C(Nc1ccc(I)cc1)N[C@H]1CC[C@H](Oc2ccc(F)cc2)CC1 | 6.3 | 4.99 | 3.77 | –
18 | O=C(Nc1cccc(F)c1)N[C@H]1CC[C@H](Oc2ccc(F)cc2)CC1 | 13.5 | 5.08 | 6.54 | Activity [7]: Active; Activity [8]: Active; Activity [9]: Active; Activity [10]: Active; Activity [11]: Active
19 | O=C(Nc1ccccc1Cl)N[C@H]1CC[C@H](Oc2ccc(F)cc2)CC1 | 18.5 | 5.04 | 5.37 | –
20 | CSc1ccc(NC(=O)N[C@H]2CC[C@H](Oc3ccc(F)cc3)CC2)cc1 | – | < 4.70 | 1.07 | –
21 | Cc1ccc(NC(=O)N[C@H]2CC[C@H](Oc3ccc(F)cc3)CC2)cc1 | – | < 4.70 | 1.05 | –

Row | SMILES | Activity [1] [µM] | pIC50 [2] | Ratio [3] | also measured
22 | O=C(Nc1ccccc1C(=O)O)N[C@H]1CC[C@@H](Oc2ccc(F)cc2)CC1 | – | < 4.70 | 1.2 | –
23 | COc1cccc(NC(=O)N[C@H]2CC[C@H](Oc3ccc(F)cc3)CC2)c1 | 26 | 4.85 | 3.81 | –
24 | O=C(Nc1cccc(C(F)(F)F)c1)NC1CCCCC1 | – | 4.88 | 1.87 | –
25 | O=C(Nc1ccccc1Br)N[C@H]1CC[C@H](Oc2ccc(F)cc2)CC1 | 16.4 | 5.11 | 5.23 | –
26 | O=C(Nc1cccc(C(F)(F)F)c1)N[C@H]1CC[C@H](OCc2ccc(F)cc2)CC1 | 4.4 | 5.58 | 9.58 | Activity [12]: Active
27 | O=C(Nc1ccccc1)N[C@H]1CC[C@H](Oc2ccc(F)cc2)CC1 | – | 4.70 | 1.65 | –
28 | COC(=O)c1ccc(NC(=O)N[C@H]2CC[C@H](Oc3ccc(F)cc3)CC2)cc1 | 12.8 | 4.94 | 3.97 | –
29 | CSc1cccc(NC(=O)N[C@H]2CC[C@H](Oc3ccc(F)cc3)CC2)c1 | 12.2 | 4.95 | 6.67 | –
30 | O=C(Nc1ccc(Cl)cc1)N[C@H]1CC[C@H](Oc2ccc(F)cc2)CC1 | – | < 4.70 | 1.65 | –
31 | O=C(Nc1cccc([N+](=O)[O-])c1)N[C@H]1CC[C@H](Oc2ccc(F)cc2)CC1 | 11.4 | 5.17 | 7.47 | –
32 | COc1ccc(NC(=O)N[C@H]2CC[C@H](Oc3ccc(F)cc3)CC2)cc1 | – | < 4.70 | 0.83 | –
33 | O=C(Nc1cccc(C(F)(F)F)c1)N[C@H]1CC[C@H](O)CC1 | – | < 4.70 | 0.89 | –
34 | Cc1cccc(NC(=O)N[C@H]2CC[C@H](Oc3ccc(F)cc3)CC2)c1 | 24.1 | 4.84 | 4.73 | –
35 | O=C(Nc1ccccc1F)N[C@H]1CC[C@H](Oc2ccc(F)cc2)CC1 | – | 4.76 | 2.1 | –
36 | COC(=O)c1cccc(NC(=O)N[C@H]2CC[C@H](Oc3ccc(F)cc3)CC2)c1 | 17.1 | 5.04 | 6.83 | –
37 | COC(=O)c1ccccc1NC(=O)N[C@H]1CC[C@@H](Oc2ccc(F)cc2)CC1 | 26.2 | 4.84 | 3.79 | –
38 | O=C(Nc1cccc(C(F)(F)F)c1)N[C@H]1CC[C@H](Oc2ccc(C(F)(F)F)cc2)CC1 | 0.3 | 6.34 | 25.1 | pIC50 [4]: 5.30; pIC50 [5]: 6.18; selectivity ratio [6]: 7.4; pIC50 (NIH3T3): 5.47
39 | O=C(Nc1cccc(C(F)(F)F)c1)N[C@H]1CC[C@H](Oc2ccccc2C(F)(F)F)CC1 | 1.2 | 5.85 | 15.7 | –
40 | COc1ccccc1NC(=O)N[C@H]1CC[C@H](Oc2ccc(F)cc2)CC1 | – | < 4.70 | 1.51 | –
41 | O=C(Nc1cccc(C(F)(F)F)c1)N[C@H]1CC[C@H](Oc2cccc(C(F)(F)F)c2)CC1 | 1.1 | 5.89 | 26 | pIC50 [4]: 5.31; pIC50 [5]: 5.98; selectivity ratio [6]: 2.5; pIC50 (NIH3T3): 5.48
42 | O=C(Nc1cccc(Cl)c1)N[C@H]1CC[C@H](Oc2ccc(F)cc2)CC1 | 6.4 | 5.23 | 8.76 | –

Reference: ChEMBL document CHEMBL3098030, “Explorations of substituted urea functionality for the discovery of new activators of the heme-regulated inhibitor kinase” (J Med Chem, 2013)
